The source made the active and inactive calls. No cut-off for these calls is given here.

Assay [1] has as its system Mus musculus. In words: Effect on loperamide-induced constipation in CD-1 mouse assessed as increase in stool weight at 10 mg/kg, po via gavage administered 1 hr prior to loperamide administration measured for 3 hrs. Particulars: time 4.0 hrs. The format is functional, organism-based. The method, boiled down:
(§1)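 CD1 mice (bred in house, 8–12 weeks). Test compound given by oral gavage at 10 mg/kg in saline with 5% DMSO and 10% Kolliphor-HS, or vehicle alone, 1 h before loperamide (0.3 mg/kg ip in PBS with 5% ethanol). Mice then held in metabolic cages with free food and water. Stool collected over 3 h for total weight and pellet count. Water content from wet vs dry stool weight.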

The test system of assay [2] is Mus musculus. The assay is described as follows: Effect on loperamide-induced constipation in CD-1 mouse assessed as increase in pellet number at 10 mg/kg, po via gavage administered 1 hr prior to loperamide administration measured for 3 hrs. The assay is classed as functional, organism-based. Particulars: time 4.0 hrs. The method, boiled down: as §1

For the molecule `O=c1cc(COc2ccccc2Cl)nc2scc(-c3ccccc3)n12`, the outcome in assay [1] and in assay [2] was Active.
